Sampled rows, rich in hits. Any-hit rate of the full collection: about 3.9%.
TMEM16A act: TMEM16A chloride channel activators or potentiators, primary screen, cell-based, HTS. 340,000 compounds, 0.3% hits. B-score at 10 µM. HEK293 TMEM16A/YFP-H148Q/I152L, iodide quench fluorescence; hits give low values. Anoctamin-1 (Mus musculus), Q8BHY3;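 active = fluorescence-ratio B-score plate-corrected deviation score at least 3 library SD below zero, with starting fluorescence score within 5 deviations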;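 note: channel opened by trigger with iodide after compound preincubation; score built on the fluorescence ratio of max minus min over baseline; more negative score means more quench and so TMEM16A activation or potentiation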
Target sequence (Q8BHY3 whole entry, looked up): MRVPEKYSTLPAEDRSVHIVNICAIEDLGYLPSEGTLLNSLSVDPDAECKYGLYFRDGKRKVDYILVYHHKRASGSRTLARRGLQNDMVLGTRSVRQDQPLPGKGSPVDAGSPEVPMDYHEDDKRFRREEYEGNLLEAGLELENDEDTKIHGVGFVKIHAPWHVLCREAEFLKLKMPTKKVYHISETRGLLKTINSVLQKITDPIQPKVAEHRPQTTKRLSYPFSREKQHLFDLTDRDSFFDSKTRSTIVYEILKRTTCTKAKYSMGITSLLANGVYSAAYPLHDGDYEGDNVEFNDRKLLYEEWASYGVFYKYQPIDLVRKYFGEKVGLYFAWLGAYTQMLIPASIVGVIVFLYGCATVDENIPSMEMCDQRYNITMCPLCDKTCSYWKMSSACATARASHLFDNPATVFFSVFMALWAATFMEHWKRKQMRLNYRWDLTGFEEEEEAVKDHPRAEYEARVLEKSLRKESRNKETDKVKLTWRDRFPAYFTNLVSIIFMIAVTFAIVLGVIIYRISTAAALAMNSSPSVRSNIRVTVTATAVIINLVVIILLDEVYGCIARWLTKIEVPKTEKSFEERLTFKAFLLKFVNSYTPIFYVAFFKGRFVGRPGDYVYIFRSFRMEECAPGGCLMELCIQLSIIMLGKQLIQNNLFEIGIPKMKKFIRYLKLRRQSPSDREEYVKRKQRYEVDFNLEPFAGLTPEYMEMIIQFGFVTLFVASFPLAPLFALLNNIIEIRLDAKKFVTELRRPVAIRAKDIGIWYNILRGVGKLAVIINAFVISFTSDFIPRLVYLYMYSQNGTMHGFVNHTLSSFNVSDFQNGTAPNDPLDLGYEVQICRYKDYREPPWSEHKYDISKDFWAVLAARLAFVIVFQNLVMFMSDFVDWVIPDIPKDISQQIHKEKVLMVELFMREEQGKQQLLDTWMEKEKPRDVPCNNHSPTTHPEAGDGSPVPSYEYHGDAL
TAAR1 ag: human TAAR1 agonists, primary screen, Fluo-8 calcium fluorescence, CHO RD-HGA16 cells; 360,000 compounds, 0.99% hits; Trace amine-associated receptor 1 (Homo sapiens), Q96RJ0; AID 624467, 2012; vehicle wells 0%, saturating PEA agonist 100%; activation, % at 3 µM;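 active = activation above the mean activation of all test compounds in the run plus 3 SD, cut at about 38% in these data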
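Test system: RD-HGA16 (CHO) cells co-expressing Gα16 and hTAAR1; dosing: one-point dosing at 3 µM (nominal); timing: 17-24 h seeding, 75 min 37 °C dye, 30 min RT; signal: kinetic Fluo-8 calcium fluorescence; read-out basis: % activation relative to PEA EC100 response; controls: DMSO and PEA EC100; replicates: n 1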
CRFBP-R2 agonist: agonists of CRF-BP/CRF-R2 complex, primary screen, cell-based, HEK293, calcium dye fluorescence, uHTS. AID 588473, 2011. activation, % at 13.2 µM. calcium dye fluorescence (FLIPR); percent of saturating CRF peptide response. CRF-binding protein / CRF receptor 2 complex (human). 350,000 compounds, 0.46% hits;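 active = activation of at least 50%, plus an integration ratio under a set limit after plate pattern correction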;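 note: plate controls were neutral control wells without compound for no effect and CRF at EC100 for full effect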
TAAR1 antag: human TAAR1 antagonists, primary screen, Fluo-8 calcium fluorescence, CHO RD-HGA16 cells | 360,000 compounds, 1.5% hits | Trace amine-associated receptor 1 (Homo sapiens), Q96RJ0 | inhibition, % at 3 µM | antagonist;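 active = inhibition above a per-plate cutoff, the mean inhibition of test compounds on that plate plus 3 SD, cut at about 49% in these data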;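 note: 0% = DMSO plus EC80 beta-PEA response and 100% = DMSO alone without agonist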
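System: CHO RD-HGA16 cells bearing hTAAR1. Reagent: EC80 β-phenethylamine stimulus. Schedule: seeding 17-24 h prior, 75-min 37 °C, 30-min RT dye loading. Signal: Fluo-8 intracellular calcium dye fluorescence, real-time kinetic reads. Read-out: % inhibition from peak post-agonist over basal fluorescence ratio. Benchmarks: vehicle wells and EC80 agonist wells. Replicates: n of 1.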
TMEM16A inh: TMEM16A chloride channel inhibitors, primary screen, cell-based, HTS. Anoctamin-1 (Mus musculus), Q8BHY3. HEK293 TMEM16A/YFP iodide influx fluorescence, ionomycin. normalized B-score (activity score, 25-100; higher = stronger inhibition) at 10 µM. 310,000 compounds, 1.2% hits;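 active = ratio plate-corrected score three or more library SD toward inhibition, starting fluorescence score within five deviations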;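 note: score derived from kinetic fluorescence span divided by baseline fluorescence per well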
CRFBP-R2 block: antagonists of CRF-BP/CRF-R2 complex, primary screen, cell-based, HEK293, calcium dye fluorescence, uHTS; 350,000 compounds, 0.59% hits; inhibition, % at 11.8 µM; CRF-induced calcium fluorescence;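 active = inhibition of the ligand-induced calcium signal above about 50% at the single tested concentration, limit read from the data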
TMEM16A reconf: TMEM16A chloride channel inhibitors, confirmation, cell-based, re-confirmation | inhibition, % at 10 µM | HEK293 TMEM16A/YFP-H148Q, iodide quench fluorescence; ionomycin added to raise cell calcium | shares compounds with TMEM16A inh | AID 652189, 2013 | 2,300 compounds, 39% hits;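 active = mean duplicate percent inhibition, scaled so buffer wells are 0 and the reference blocker 100, over three buffer SD above buffer mean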
HEK293 Ca mobil: calcium mobilization in TMEM16A/YFP HEK293 cells, confirmation, counter-screen for TMEM16A inhibitor project | Fluo4 calcium mobilization | shares compounds with TMEM16A inh | 2,300 compounds, 2% hits | calcium response (% of ionomycin), % at 10 µM;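 active = duplicate-averaged calcium signal over 20% of the ionomycin maximum, relative to buffer baseline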;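 note: each well's signal is peak minus trough fluorescence divided by its pre-addition baseline; 0% = buffer wells and 100% = ionomycin wells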
Parental YFP cnt: iodide YFP quench changes in parental YFP-HEK293, counter-screen for TMEM16A inhibitor project, cell-based; shares compounds with TMEM16A inh; ionomycin; YFP ratio F(max-min)/F0 at 10 µM; 2,300 tested, under 10 active;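 active = yellow fluorescent protein signal ratio exceeding the buffer control mean by over 5 SD of those controls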;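 note: ratio is mean of duplicate wells from kinetic YFP trace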
ClC-1 rat inh: ClC-1 chloride channel inhibition, selectivity assay for TMEM16A inhibitor project, cell-based, voltage-dependent ClC-1. shares compounds with TMEM16A inh. CHO ClC-1-YFP, iodide influx fluorescence quench; iodide control reads 0, buffer control 100. ratio percent, % at 10 µM. 2,300 tested, under 10 active. AID 652236, 2013;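 active = duplicate-mean ratio percent above the mean of iodide-only control wells, which defines zero, plus 5 of their SD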;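 note: higher percent means stronger block of ClC-1 iodide influx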
* marks the source's active call; other numbers are inactive results.

Results for Cc1c(C(=O)N2CCOCC2)c(S(=O)(=O)Nc2ccccc2)c(C)n1C ?
TMEM16A act: inactive; TAAR1 ag: -1; CRFBP-R2 agonist: 2; TAAR1 antag: 6; TMEM16A inh: inactive; CRFBP-R2 block: 7

What do the screens show for `CCn1c(CSc2nc3ccccc3s2)nc2ccccc21`?
TMEM16A act: inactive; TAAR1 ag: 20; CRFBP-R2 agonist: 0; TAAR1 antag: 38; TMEM16A inh: 100*; CRFBP-R2 block: 2; TMEM16A reconf: 43%*; HEK293 Ca mobil: inactive; Parental YFP cnt: -0.86; ClC-1 rat inh: -8

How did C=C1CCC[C@]2(C)C[C@H]3OC(=O)C(CNC(CC)CO)[C@H]3CC12 (stereo not given in full) do in these assays?
TMEM16A act: inactive; TAAR1 ag: 1; CRFBP-R2 agonist: 2; TAAR1 antag: -7; TMEM16A inh: inactive; CRFBP-R2 block: -3

Results for CC(C)[C@@H](N)C(=O)N/N=C/c1ccc2nccnc2c1 ?
TMEM16A act: inactive; TAAR1 ag: 1; CRFBP-R2 agonist: -1; TAAR1 antag: -17; TMEM16A inh: inactive; CRFBP-R2 block: -20

What do the screens show for `O=C(Nc1ccc(S(=O)(=O)NCCc2ccccc2)cc1)c1ccncc1`?
TMEM16A act: inactive; TAAR1 ag: 18; CRFBP-R2 agonist: 0; TAAR1 antag: -5; TMEM16A inh: 100*; CRFBP-R2 block: -6; TMEM16A reconf: 19%*; HEK293 Ca mobil: inactive; Parental YFP cnt: -0.86; ClC-1 rat inh: -10

What do the screens show for `COc1ccc([C@H]2CC(=O)C=C(c3ccccc3OC)C2)cc1OC`?
TMEM16A act: inactive; TAAR1 ag: 9; CRFBP-R2 agonist: -1; TAAR1 antag: 36; CRFBP-R2 block: 0

What do the screens show for `CCOC(=O)[C@]12CCCC=C1N(Cc1ccc3c(c1)OCO3)C(=O)[C@H](CC(=O)NCc1ccc(C)o1)C2`?
TAAR1 ag: 1; TAAR1 antag: -3

How did CCCCNc1cc(C)nc(NCc2ccccc2)n1 do in these assays?
TMEM16A act: inactive; CRFBP-R2 agonist: -2; TMEM16A inh: 25*; CRFBP-R2 block: -34; TMEM16A reconf: 34%*; HEK293 Ca mobil: 22%*; Parental YFP cnt: -1.2; ClC-1 rat inh: -24

How did Cc1cccc(NC(=O)/C(C#N)=C\c2cccnc2)c1 do in these assays?
TMEM16A act: inactive; TAAR1 ag: 2; CRFBP-R2 agonist: 3; TAAR1 antag: 1; TMEM16A inh: 25*; CRFBP-R2 block: -23; TMEM16A reconf: 28%*; HEK293 Ca mobil: inactive; Parental YFP cnt: -0.98; ClC-1 rat inh: -12

What do the screens show for `CSc1ccc(C(=O)C2CCCN(S(=O)(=O)N(C)C)C2)cc1` (stereo not given)?
TMEM16A act: inactive; TAAR1 ag: 12; CRFBP-R2 agonist: -1; TAAR1 antag: 8; TMEM16A inh: inactive; CRFBP-R2 block: -3

What do the screens show for `O=C1C(Cl)=C(NCCCO)C(=O)c2ccccc21`?
TMEM16A act: inactive; TAAR1 ag: 3; CRFBP-R2 agonist: -7; TAAR1 antag: -12; TMEM16A inh: inactive; CRFBP-R2 block: 6

How did Cc1ccc(-c2noc(CCCC(=O)NC3CCCC3)n2)cc1 do in these assays?
TMEM16A act: inactive; TAAR1 ag: 1; CRFBP-R2 agonist: 0; TAAR1 antag: 7; TMEM16A inh: 25*; CRFBP-R2 block: 10; TMEM16A reconf: inactive; HEK293 Ca mobil: inactive; Parental YFP cnt: -1.1; ClC-1 rat inh: -12

Results for CCN(CC)C(=O)COc1ccc2oc(C)c(C(=O)OC(C)C)c2c1 ?
TMEM16A act: inactive; TAAR1 ag: 10; CRFBP-R2 agonist: 1; TAAR1 antag: 7; TMEM16A inh: inactive; CRFBP-R2 block: -11; TMEM16A reconf: inactive; HEK293 Ca mobil: inactive; Parental YFP cnt: -1.1; ClC-1 rat inh: -9

What do the screens show for `CC1=C(C(=O)N(C(C)C)C(C)C)CC(CC(=O)NCc2ccco2)C(=O)N1CCCN1CCCC1=O` (stereo not given)?
TAAR1 ag: 1; TAAR1 antag: -4

Results for CCOc1ccc(-c2[nH]ncc2Oc2cccc(OC)c2)c(O)c1 ?
TMEM16A act: inactive; TAAR1 ag: 0; CRFBP-R2 agonist: 0; TAAR1 antag: 38; TMEM16A inh: 100*; CRFBP-R2 block: 6; TMEM16A reconf: inactive; HEK293 Ca mobil: inactive; Parental YFP cnt: -1; ClC-1 rat inh: -10

Results for Clc1ccc2[nH]c3c(N4CCC5(CC4)OCCO5)ncnc3c2c1 ?
CRFBP-R2 agonist: 0; TMEM16A inh: 100*; CRFBP-R2 block: 7; TMEM16A reconf: 44%*; HEK293 Ca mobil: inactive; Parental YFP cnt: -0.86; ClC-1 rat inh: -30

What do the screens show for `CC(C)Cc1csc(NC(=O)c2ccc(Cl)cc2)c1C(=O)O`?
TMEM16A act: inactive; TAAR1 ag: -2; CRFBP-R2 agonist: 27; TAAR1 antag: 2; TMEM16A inh: 25*; CRFBP-R2 block: 95*; TMEM16A reconf: 39%*; HEK293 Ca mobil: inactive; Parental YFP cnt: -0.81; ClC-1 rat inh: -5

How did CSc1nc2sc3c(c2c2nnnn12)CCCC3 do in these assays?
TMEM16A act: inactive; TAAR1 ag: 17; CRFBP-R2 agonist: 0; TAAR1 antag: 9; TMEM16A inh: 100*; CRFBP-R2 block: -18; TMEM16A reconf: inactive; HEK293 Ca mobil: inactive; Parental YFP cnt: -1.2; ClC-1 rat inh: -8

Assay outcomes from PubChem.
